These results are taken from ChEMBL document CHEMBL4359929, “Piperidine and piperazine inhibitors of fatty acid amide hydrolase targeting excitotoxic pathology” (Bioorg Med Chem, 2019).

Active and inactive are the calls of the source. The rule behind the calls is not given here.

The nature of data set [1]: Selectivity ratio of IC50 for human recombinant His-tagged MGL expressed in Escherichia coli BL21 DE3 cells to IC50 for rat recombinant His/GST-tagged FAAH expressed in Escherichia coli cells by fluorescence based assay.
Data set [2] in a line: Stability in human gastric fluid assessed as half life. The format is ADME, tissue-based, Gastric juice. A digest of the protocol:
(§1)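 Stability assessed as half-life in human, rat and mouse plasma and gastric fluid, and in human, rat and mouse liver microsomal preparations.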

Data set [3] is filed under the species Homo sapiens. Briefly: Selectivity ratio of IC50 for human recombinant His-tagged MGL expressed in Escherichia coli BL21 DE3 cells to IC50 for human recombinant MBP-tagged FAAH expressed in Escherichia coli cells by fluorescence based assay.
A short description of data set [4]: Stability in rat gastric fluid assessed as half life. It is filed as ADME, tissue-based, Gastric juice. An outline of the steps:
as §1

Data set [5] is described as follows: Selectivity ratio of IC50 for human full length ABHD6 expressed in Escherichia coli cells to IC50 for rat recombinant His/GST-tagged FAAH expressed in Escherichia coli cells by fluorescence based assay.
Data set [6] in a line: Stability in human plasma assessed as half life. The format is ADME, cell-free. An outline of the steps: as §1
The target in data set [7] is Cannabinoid receptor 1 (Rattus norvegicus) (UniProt P20272). As to the kind of experiment: Displacement of [3H]CP55940 from CB1 receptor in rat brain by competition-equilibrium binding analysis.
Target sequence in this assay (P20272 whole entry, looked up): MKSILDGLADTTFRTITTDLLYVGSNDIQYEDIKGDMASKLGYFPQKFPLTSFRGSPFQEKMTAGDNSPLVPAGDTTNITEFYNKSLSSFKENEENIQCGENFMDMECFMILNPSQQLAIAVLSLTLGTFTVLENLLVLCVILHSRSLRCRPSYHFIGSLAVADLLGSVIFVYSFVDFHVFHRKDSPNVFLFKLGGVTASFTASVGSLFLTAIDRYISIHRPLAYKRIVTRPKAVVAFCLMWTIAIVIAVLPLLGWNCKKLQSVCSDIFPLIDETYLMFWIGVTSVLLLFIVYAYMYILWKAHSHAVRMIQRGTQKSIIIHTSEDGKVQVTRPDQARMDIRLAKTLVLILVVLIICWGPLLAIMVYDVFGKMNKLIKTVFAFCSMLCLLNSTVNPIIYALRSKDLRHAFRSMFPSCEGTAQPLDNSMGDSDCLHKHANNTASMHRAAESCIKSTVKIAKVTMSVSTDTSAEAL
A short description of data set [8]: Stability in rat liver microsomes assessed as half life. It is filed as ADME, Microsome. An outline of the steps:
as §1

Data set [9] in a line: Stability in mouse liver microsomes assessed as half life. The format is ADME, Microsome. A digest of the protocol:
as §1

The nature of data set [10]: Ratio of IC50 for rat recombinant His/GST-tagged FAAH expressed in Escherichia coli cells to IC50 for human recombinant MBP-tagged FAAH expressed in Escherichia coli cells by fluorescence based assay.
Data set [11] has as its target Cannabinoid receptor 2 (Homo sapiens) (UniProt P34972). Briefly: Displacement of [3H]CP55940 from human CB2 receptor expressed in HEK293 cells by competition-equilibrium binding analysis. The format is cell-based. An outline of the steps: (§2)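 HEK293 cell membranes expressing mouse or human CB2; competition-equilibrium binding against [3H]CP-55,940.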
The target in data set [12] is T1, Fatty-acid amide hydrolase 1 (Rattus norvegicus, UniProt P97612).
T1 sequence (P97612 whole entry): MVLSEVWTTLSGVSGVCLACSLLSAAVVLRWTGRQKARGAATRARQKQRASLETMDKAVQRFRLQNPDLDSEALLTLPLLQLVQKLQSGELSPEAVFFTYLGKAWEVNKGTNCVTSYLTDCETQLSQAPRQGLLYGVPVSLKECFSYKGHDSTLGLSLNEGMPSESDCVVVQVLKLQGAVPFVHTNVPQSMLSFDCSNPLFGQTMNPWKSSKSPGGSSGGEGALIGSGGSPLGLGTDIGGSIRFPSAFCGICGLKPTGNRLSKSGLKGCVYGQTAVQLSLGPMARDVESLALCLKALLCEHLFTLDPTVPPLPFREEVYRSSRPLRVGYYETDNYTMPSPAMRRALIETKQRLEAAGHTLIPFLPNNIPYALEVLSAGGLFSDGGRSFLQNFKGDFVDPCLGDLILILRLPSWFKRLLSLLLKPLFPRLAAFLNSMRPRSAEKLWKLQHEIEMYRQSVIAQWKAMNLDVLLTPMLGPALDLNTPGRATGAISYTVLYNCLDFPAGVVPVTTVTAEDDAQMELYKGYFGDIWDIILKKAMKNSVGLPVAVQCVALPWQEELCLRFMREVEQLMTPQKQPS
As to the kind of experiment: Inhibition of rat recombinant His/GST-tagged FAAH expressed in Escherichia coli cells using AAMCA as substrate incubated for 15 mins followed by substrate addition and measured after every 20 mins for 4 hrs by fluorescence based assay. An outline of the steps: (§3)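 Fluorescent enzyme assay in throughput format. Human recombinant FAAH or purified rat FAAH used arachidonoyl 7-amino-4-methylcoumarin amide as substrate; human recombinant MGL was run by a similar fluorometric procedure.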

Data set [13] can be described thus: Stability in mouse plasma assessed as half life. It is filed as ADME, cell-free. An outline of the steps: as §1
For data set [14], the target named is Cannabinoid receptor 1 (Rattus norvegicus) (UniProt P20272). Briefly: Displacement of [3H]CP55940 from CB1 receptor in rat brain by competition-equilibrium binding analysis. It is filed as tissue-based. A digest of the protocol: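 Rat brain membranes as CB1 source; competition-equilibrium binding against [3H]CP-55,940.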
Target sequence in this assay (P20272 whole entry): as the sequence (P20272 whole entry, looked up) above
Data set [15] is described as follows: Stability in rat plasma assessed as half life. It is filed as ADME, cell-free. An outline of the steps: as §1
The target in data set [16] is Cannabinoid receptor 2 (Mus musculus) (UniProt P47936). Briefly: Displacement of [3H]CP55940 from mouse CB2 receptor expressed in HEK293 cells by competition-equilibrium binding analysis. The format is cell-based. A digest of the protocol: as §2
Cannabinoid receptor 2 (Mus musculus), sequence (P47936 whole entry): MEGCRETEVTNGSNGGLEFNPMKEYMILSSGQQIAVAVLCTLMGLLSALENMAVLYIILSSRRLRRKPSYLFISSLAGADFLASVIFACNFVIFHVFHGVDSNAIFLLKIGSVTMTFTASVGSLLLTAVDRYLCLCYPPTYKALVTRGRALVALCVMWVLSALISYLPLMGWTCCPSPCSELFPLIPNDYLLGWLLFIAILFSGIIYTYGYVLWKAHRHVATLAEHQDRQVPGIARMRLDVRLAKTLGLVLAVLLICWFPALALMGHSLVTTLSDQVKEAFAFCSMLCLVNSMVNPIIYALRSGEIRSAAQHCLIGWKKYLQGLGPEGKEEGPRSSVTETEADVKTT
The nature of data set [17]: Stability in mouse gastric fluid assessed as half life. It is filed as ADME, tissue-based, Gastric juice. An outline of the steps: as §1
The species entered for data set [18] is Homo sapiens. Briefly: Selectivity ratio of IC50 for human full length ABHD6 expressed in Escherichia coli cells to IC50 for human recombinant MBP-tagged FAAH expressed in Escherichia coli cells by fluorescence based assay.
A short description of data set [19]: Stability in human liver microsomes assessed as half life. It is filed as ADME, Microsome. An outline of the steps: as §1
In data set [20] the target is T2, Fatty-acid amide hydrolase 1 (Homo sapiens, UniProt O00519).
T2 sequence (O00519 whole entry): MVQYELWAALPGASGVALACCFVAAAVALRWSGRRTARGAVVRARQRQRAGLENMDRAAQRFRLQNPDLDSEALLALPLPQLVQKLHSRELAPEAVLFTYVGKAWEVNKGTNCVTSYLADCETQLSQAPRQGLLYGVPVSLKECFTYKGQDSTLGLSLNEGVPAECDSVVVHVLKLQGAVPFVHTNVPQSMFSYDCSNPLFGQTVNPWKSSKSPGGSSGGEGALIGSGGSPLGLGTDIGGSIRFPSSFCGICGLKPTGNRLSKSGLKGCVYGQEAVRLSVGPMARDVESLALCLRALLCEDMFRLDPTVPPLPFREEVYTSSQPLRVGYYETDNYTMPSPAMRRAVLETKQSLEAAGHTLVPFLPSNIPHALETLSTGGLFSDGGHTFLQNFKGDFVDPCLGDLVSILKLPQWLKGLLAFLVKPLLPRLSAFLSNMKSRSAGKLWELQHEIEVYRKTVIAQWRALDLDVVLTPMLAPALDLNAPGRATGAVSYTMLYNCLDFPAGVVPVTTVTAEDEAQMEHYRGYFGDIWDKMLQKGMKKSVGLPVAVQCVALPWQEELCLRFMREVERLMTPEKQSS
Briefly: Inhibition of human recombinant MBP-tagged FAAH expressed in Escherichia coli cells using AAMCA as substrate incubated for 15 mins followed by substrate addition and measured after every 20 mins for 4 hrs by fluorescence based assay. An outline of the steps:
as §3

Data set [21] concerns the target T3, Monoglyceride lipase (Homo sapiens, UniProt Q99685).
T3 sequence (Q99685 whole entry): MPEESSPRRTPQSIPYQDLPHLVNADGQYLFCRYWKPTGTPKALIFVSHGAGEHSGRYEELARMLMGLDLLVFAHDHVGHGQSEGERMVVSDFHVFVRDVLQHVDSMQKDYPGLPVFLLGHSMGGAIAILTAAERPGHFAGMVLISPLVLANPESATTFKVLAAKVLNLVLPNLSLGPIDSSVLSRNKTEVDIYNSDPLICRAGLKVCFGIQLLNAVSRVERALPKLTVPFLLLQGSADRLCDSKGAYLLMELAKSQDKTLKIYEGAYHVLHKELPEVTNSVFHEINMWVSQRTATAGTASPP
Briefly: Inhibition of human recombinant His-tagged MGL expressed in Escherichia coli BL21 DE3 cells using AHMMCE as substrate preincubated with enzyme for 15 mins followed by substrate addition and measured after every 15 mins for 3 hrs by fluorescence based assay. An outline of the steps: as §3

Data set [22] has as its target T4, Fatty-acid amide hydrolase 1 (Rattus norvegicus) (UniProt P97612).
T4 sequence (whole entry): T1 sequence (P97612 whole entry)
Briefly: Inhibition of rat recombinant His/GST-tagged FAAH expressed in Escherichia coli cells at 1 uM using AAMCA as substrate incubated for 15 mins followed by substrate addition and measured after every 20 mins for 4 hrs by fluorescence based assay relative to control. A digest of the protocol:
(§4)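 Fluorescent FAAH assay with arachidonoyl 7-amino-4-methylcoumarin amide as substrate; compound tested at a single concentration of 1 µM; percent inhibition reported.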

Data set [23] has as its target T5, Monoglyceride lipase (Homo sapiens) (UniProt Q99685).
T5 sequence (whole entry): T3 sequence (Q99685 whole entry)
The note with it: at 1 µM.

Data set [24] addresses T6, Fatty-acid amide hydrolase 1 (Homo sapiens) (UniProt O00519).
T6 sequence (whole entry): T2 sequence (O00519 whole entry)
As to the kind of experiment: Inhibition of human recombinant MBP-tagged FAAH expressed in Escherichia coli cells at 1 uM using AAMCA as substrate incubated for 15 mins followed by substrate addition and measured after every 20 mins for 4 hrs by fluorescence based assay relative to control. An outline of the steps: as §4

The nature of data set [25]: Drug concentration in plasma (unknown origin) at 2 mg/kg, iv measured after 15 mins. The format is ADME, organism-based. A digest of the protocol:
(§5)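 Cassette pharmacokinetics: compounds given together at 2 mg/kg iv; brain and plasma levels (µg/mL) measured at 15 min.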

Data set [26] can be described thus: Drug concentration in brain (unknown origin) at 2 mg/kg, iv measured after 15 mins. It is filed as ADME, organism-based. As to conditions: read-out: Ct. A digest of the protocol: as §5

Cannabinoid receptor 2 (Homo sapiens), sequence (P34972 whole entry): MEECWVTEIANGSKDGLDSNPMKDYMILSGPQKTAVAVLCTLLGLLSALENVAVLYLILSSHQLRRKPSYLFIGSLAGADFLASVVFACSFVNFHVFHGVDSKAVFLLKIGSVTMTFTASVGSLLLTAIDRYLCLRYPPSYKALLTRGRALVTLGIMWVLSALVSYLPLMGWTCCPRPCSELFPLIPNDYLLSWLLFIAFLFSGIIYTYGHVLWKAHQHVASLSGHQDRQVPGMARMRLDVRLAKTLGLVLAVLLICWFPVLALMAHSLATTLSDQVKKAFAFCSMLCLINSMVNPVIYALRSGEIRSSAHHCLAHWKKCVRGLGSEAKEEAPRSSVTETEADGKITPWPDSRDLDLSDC

As to `O=C(Oc1cccc(N2CCS(=O)(=O)CC2)c1)N1CCC(c2ccc(N3CCCC3)cc2)CC1`, the Ratio IC50 is more than 1000 in data set [1]; more than 1000 in [3]; more than 1000 in data set [5]; 2 to 3 in data set [10]; more than 1000 in data set [18]. The half-life in data set [2] was more than 60 min; in data set [4] it was more than 60 min; in data set [6] it was more than 60 min; in data set [8], 15 to 25 min; in [9], 15 to 25 min; in [13], more than 60 min. Besides, the half-life was more than 60 min in [15], more than 60 min in [17] and 15 to 25 min in data set [19]. For the same compound, the result in data set [7], in [11], in data set [14] and in data set [16] was inactive. Further, the figures for the IC50 in data set [12], in [20] and in data set [21] were 6.3 nM, 3.5 nM and more than 1000 nM, respectively.
Consider `O=C(Nc1cccc(N2CCS(=O)(=O)CC2)c1)N1CCC(c2ccccc2)CC1`, for which the outcome in data set [7], in data set [11], in [14] and in data set [16] was inactive. The inhibition result in data set [22], in data set [23] and in [24] was “inactive” each time.
Turning to `O=C(Oc1cccc(N2CCS(=O)(=O)CC2)c1)N1CCC(c2ccc(OCCF)cc2)CC1`, the Ratio IC50 in data set [1], in data set [3], in [5] and in [18] was more than 1000 throughout. The half-life was more than 60 min in [2]; more than 60 min in data set [4]; more than 60 min in data set [6]; 15 to 25 min in data set [8]; 15 to 25 min in data set [9]; more than 60 min in [13]. Also, the values for the half-life in data set [15], in [17] and in data set [19] were more than 60 min, more than 60 min and 15 to 25 min, respectively. In addition, the outcome in data set [7], in data set [11], in data set [14] and in [16] was inactive. Further, the concentration at 0.25 h was found to be 388 ng/mL in data set [25] and 909 ng/mL in data set [26]. Also, the IC50 in [12] is 5.5 nM; in [20] it was 21.2 nM; in data set [21] it was more than 1000 nM.
For `CN(C)c1ccc(C2CCN(C(=O)Oc3cccc(N4CCS(=O)(=O)CC4)c3)CC2)cc1`, the Ratio IC50 was more than 1000 in data set [1]; more than 1000 in [3]; more than 1000 in data set [5]; 2 to 3 in [10]; more than 1000 in [18]. Also, the half-life in data set [2] was more than 60 min; in data set [4], more than 60 min; in [6] it was more than 60 min; in [8], 15 to 25 min; in [9], 15 to 25 min; in [13], more than 60 min. Besides, the half-life in [15] was more than 60 min; in data set [17], more than 60 min; in data set [19] it was 15 to 25 min. The result in data set [7], in [11], in data set [14] and in data set [16] was inactive. The concentration at 0.25 h in [25] stood at 746 ng/mL; in [26] it was 1110 ng/mL. The 50% inhibitory concentration (IC50) in [12] is 6.9 nM; in [20], 2.4 nM; in data set [21], more than 1000 nM.
Take `O=C(Oc1cccc(N2CCOCC2)c1)N1CCC(c2ccc(F)cc2)CC1`: the Ratio IC50 in [1], in data set [3], in [5] and in data set [18] was more than 1000 each time. Further, the half-life is more than 60 min in data set [2]; more than 60 min in [4]; more than 60 min in [6]; 15 to 25 min in [8]; 15 to 25 min in data set [9]; more than 60 min in [13]. Further, the half-life in data set [15] is more than 60 min; in data set [17], more than 60 min; in [19], 15 to 25 min. The outcome in data set [7], in [11], in [14] and in data set [16] was inactive. Also, the concentration at 0.25 h in data set [25] was 506 ng/mL; in data set [26], 508 ng/mL. Further, the IC50 was 2.93 nM in data set [12], 16.3 nM in [20] and more than 1000 nM in data set [21].
Consider `O=C(Nc1cccc(N2CCS(=O)(=O)CC2)c1)N1CCN(c2ccccc2)CC1`, for which the outcome in data set [7], in data set [11], in data set [14] and in data set [16] was inactive. Further, the inhibition result in data set [22], in data set [23] and in data set [24] was “inactive” each time.
